Measurements taken from ChEMBL document CHEMBL1159128, “Structure-activity relationship of C5-curcuminoids and synthesis of their molecular probes thereof” (2010).

system: HCT-116; assay: Growth inhibition of human HCT116 cells after 48 hrs by MTS assay; type: functional; conditions: HCT-116, 48 h
Procedure, shortened: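 Vehicle controls received 1% DMSO alone. Growth in treated wells was expressed as a percentage of this control and plotted against concentration, and the mean growth-inhibitory concentration (GI50) was read from the curve.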

Row | GI50 [nM] | Structure (SMILES)
1 | 500 | COc1cc(/C=C/C(=O)/C=C/c2cc(OC)c(OCCO)c(OC)c2)cc(OC)c1OCCO
2 | 7600 | COc1cc(/C=C/C(=O)/C=C/c2cc(OC)c(OCCN=[N+]=[N-])c(OC)c2)cc(OC)c1OCCN=[N+]=[N-]
3 | 7600 | COc1cc(/C=C/C(=O)/C=C/c2cccc(OC(=O)C34CC5CC(CC(C5)C3)C4)c2)cc(OC)c1OC
4 | 1500 | CCOC(C)Oc1c(OC)cc(/C=C/C(=O)/C=C/c2cc(OC)c(OC)c(OC)c2)cc1OC (configuration not stated)
5 | 3000 | COc1ccc(/C=C/C(=O)/C=C/c2cc(OC)c(OC)c(OC)c2)cc1
6 | 1700 | COc1cc(/C=C/C(=O)/C=C/c2cc(OC)c(OCCO)c(OC)c2)cc(OC)c1OC
7 | 2400 | C#CCOc1c(OC)cc(/C=C/C(=O)/C=C/c2cc(OC)c(OCOC)c(OC)c2)cc1OC
8 | 8500 | COc1cc(/C=C/C(=O)/C=C/c2cccc(OC(c3ccccc3)(c3ccccc3)c3ccccc3)c2)cc(OC)c1OC
9 | 2300 | COc1cc(OC)c(/C=C/C(=O)/C=C/c2c(OC)cc(OC)cc2OC)c(OC)c1
10 | 4000 | COc1ccccc1/C=C/C(=O)/C=C/c1ccccc1OC
11 | 1300 | COc1cccc(/C=C/C(=O)/C=C/c2cccc(OC)c2OC)c1OC
12 | 400 | COc1ccc(/C=C/C(=O)/C=C/c2cc(OC)c(OC)c(OC)c2)cc1OC
13 | 15000 | COc1cc(/C=C/C(=O)/C=C/c2ccc(O)c(OC)c2)ccc1O
14 | 300 | COc1cc(/C=C/C(=O)/C=C/c2cc(OC)c(OC)c(OC)c2)cc(OC)c1OC
15 | 800 | COc1cc(/C=C/C(=O)/C=C/c2cc(OC)c(OCc3cn(CCCCCCCCCO)nn3)c(OC)c2)cc(OC)c1OC
16 | > 50000 | COc1ccc(CCC(=O)CCc2ccc(OC)c(OC)c2)cc1OC
17 | 800 | COc1cc(/C=C/C(=O)/C=C/c2cc(OC)c(OCc3cn(CCCCCCCCCCNC(=O)OC(C)(C)C)nn3)c(OC)c2)cc(OC)c1OC
18 | 2000 | COc1cc(OC)c(OC)cc1/C=C/C(=O)/C=C/c1cc(OC)c(OC)cc1OC
19 | 38000 | COc1cc(/C=C/C(=O)/C=C/c2cc(OC)c(OCC(=O)O)c(OC)c2)cc(OC)c1OC
20 | > 50000 | COc1ccc(/C=C/C(=O)/C=C/c2ccc(OC)cc2OC)c(OC)c1
21 | 1800 | C#CCOc1c(OC)cc(/C=C/C(=O)/C=C/c2cc(OC)c(OC)c(OC)c2)cc1OC
22 | 800 | COc1ccc(/C=C/C(=O)/C=C/c2ccc(OC)c(O)c2)cc1O

Row | GI50 [nM] | Structure (SMILES)
23 | > 50000 | COc1ccc(CCC(O)CCc2ccc(OC)c(OC)c2)cc1OC
24 | 900 | COc1cc(/C=C/C(=O)/C=C/c2cccc(O)c2)cc(OC)c1OC
25 | > 50000 | CCCCCCCCCCCCCCOc1cccc(/C=C/C(=O)/C=C/c2cc(OC)c(OC)c(OC)c2)c1
26 | 9000 | COc1ccc(/C=C/C(=O)/C=C/c2ccc(OC)cc2)cc1
27 | 6900 | COc1cccc(/C=C/C(=O)/C=C/c2cc(OC)c(OC)c(OC)c2)c1
28 | 3500 | COc1ccc(/C=C/C(=O)/C=C/c2ccc(OC)c(OC)c2OC)c(OC)c1OC
29 | 1500 | COc1ccc(/C=C/C(=O)/C=C/c2ccc(OC)c(OC)c2)cc1OC
30 | 800 | COc1cc(/C=C/C(=O)/C=C/c2cc(OC)c(OC)c(OC)c2)cc(OC)c1O
31 | > 50000 | COc1ccc(/C=C/C(/C=C/c2ccc(OC)c(OC)c2)=NO)cc1OC
32 | 2300 | COc1ccc(OC)c(OC)c1/C=C/C(=O)/C=C/c1c(OC)ccc(OC)c1OC
33 | 7000 | COc1ccc(/C=C/C(=O)c2ccc(OC)c(OC)c2)cc1OC
34 | 17000 | COc1cc(/C=C/C(=O)/C=C/c2cccc(Cl)c2)cc(OC)c1OC
35 | > 50000 | COc1ccc(/C=C2\CCC/C(=C\c3ccc(OC)c(OC)c3)C2=O)cc1OC
36 | 300 | COCOc1c(OC)cc(/C=C/C(=O)/C=C/c2cc(OC)c(OCOC)c(OC)c2)cc1OC
37 | 4400 | COc1cc(/C=C/C(=O)/C=C/c2ccccc2)cc(OC)c1OC
38 | 1400 | CCOC(C)Oc1cccc(/C=C/C(=O)/C=C/c2cc(OC)c(OC)c(OC)c2)c1 (configuration not stated)
39 | 4000 | COc1ccc(/C=C/C(=O)/C=C/c2ccc(OC)c(OC)c2)cc1
40 | > 50000 | COc1cc(OC)c(OC)c(OC)c1/C=C/C(=O)/C=C/c1c(OC)cc(OC)c(OC)c1OC
41 | 8100 | COc1cc(/C=C/C(=O)/C=C/c2cccc(C#Cc3ccccc3)c2)cc(OC)c1OC
42 | 2400 | COc1cc(/C=C/C(=O)/C=C/c2cccc(OS(=O)(=O)C(F)(F)F)c2)cc(OC)c1OC
43 | 800 | COc1cc(/C=C/C(=O)/C=C/c2cc(OC)c(O)c(OC)c2)cc(OC)c1O
44 | 15000 | COc1cc(/C=C/C(=O)/C=C/c2cc(OC)c(OCc3cn(CCCCCCCCCOC(=O)CCC4=[N+]5C(=Cc6c(C)cc(C)n6[B-]5(F)F)C=C4)nn3)c(OC)c2)cc(OC)c1OC

Row | GI50 [nM] | Structure (SMILES)
45 | 1900 | COc1cc(/C=C/C(=O)/C=C/c2ccc(OC)c(OC)c2OC)cc(OC)c1OC
46 | 2600 | COc1cc(/C=C/C(=O)/C=C/c2cc(OC)c(OCc3cn(CCCCCCCCCCOC(=O)CSCc4c(C)n5c(C)c(C)c(=O)n5c4=O)nn3)c(OC)c2)cc(OC)c1OC
47 | 9700 | COc1cc(/C=C/C(=O)/C=C/c2cc(OC)c(OCCN=[N+]=[N-])c(OC)c2)cc(OC)c1OC
48 | 3300 | COc1cc(OC)c(OC)cc1/C=C/C(=O)/C=C/c1cc(OC)c(OC)c(OC)c1
49 | 2000 | COc1ccc(/C=C/C(=O)/C=C(O)/C=C/c2ccc(OC)c(OC)c2)cc1OC
50 | 1500 | COc1ccc(/C=C/C(=O)/C=C/c2ccc(OC)c(OC)c2)cc1O
51 | 8100 | COc1ccc(OC)c(/C=C/C(=O)/C=C/c2cc(OC)ccc2OC)c1
52 | 4000 | COCOc1cccc(/C=C/C(=O)/C=C/c2cc(OC)c(OC)c(OC)c2)c1
53 | 9100 | COc1cccc(/C=C/C(=O)/C=C/c2cccc(OC)c2)c1
54 | 7000 | COC(=O)COc1c(OC)cc(/C=C/C(=O)/C=C/c2cc(OC)c(OC)c(OC)c2)cc1OC
55 | 9000 | COc1cccc(OC)c1/C=C/C(=O)/C=C/c1c(OC)cccc1OC
56 | > 50000 | C=C1CC2CC(C1)/C(=C\c1ccc(OC)c(OC)c1)C(=O)/C2=C/c1ccc(OC)c(OC)c1
57 | 22000 | CCCSC(CC(=O)/C=C/c1ccc(OC)c(OC)c1)c1ccc(OC)c(OC)c1 (configuration not stated)
58 | > 50000 | COc1ccc(/C=C/C(=O)CCc2ccc(OC)c(OC)c2)cc1OC
59 | 800 | COCOc1ccc(/C=C/C(=O)/C=C/c2ccc(OCOC)c(OCOC)c2)cc1OCOC
60 | 300 | COc1cc(/C=C/C(=O)/C=C/c2cc(OC)c(OCc3cn(Cc4ccc(OC5CCCCO5)cc4)nn3)c(OC)c2)cc(OC)c1OC (configuration not stated)
61 | 1500 | O=C(/C=C/c1cc(O)cc(O)c1)/C=C/c1cc(O)cc(O)c1
62 | 2000 | COc1cc(/C=C/C(=O)/C=C/c2cc(OC)cc(OC)c2)cc(OC)c1
63 | 300 | C#CCOc1c(OC)cc(/C=C/C(=O)/C=C/c2cc(OC)c(OCC#C)c(OC)c2)cc1OC
64 | 700 | COc1cc(/C=C/C(=O)/C=C/c2ccc(OC)c(OC)c2)ccc1O

system: DLD-1; assay: Cytotoxicity against human DLD1 cells; type: functional; conditions: not given

Row | Structure (SMILES) | GI50 [µM]
65 | COc1cc(/C=C/C(=O)CC(=O)/C=C/c2ccc(O)c(OC)c2)ccc1O [CURCUMIN] | 8
66 | COc1ccc(/C=C/C(=O)/C=C/c2ccc(OC)c(OC)c2)cc1OC | 2
67 | O=C(/C=C/c1ccc2c(c1)OCO2)/C=C/c1ccc2c(c1)OCO2 | > 50
